Columns and labels:
[1] = Inhibition of rat brain cytosolic cAMP phosphodiesterase (inactive)
Method in brief: (§1)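 Rat brains without cerebellum were homogenized in 0.32 M sucrose, 5 mM Tris-HCl pH 7.5, 1 mM MgCl2, 0.1 mM DTT. After a 1000g spin and a high-speed spin, the supernatant was dialyzed overnight against 20 mM Tris-HCl pH 7.5, 1 mM MgCl2, 0.1 mM DTT. Assay used 0.25 µM cAMP or cGMP in triplicate at 30 °C.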

[2] = target: T1, cGMP-dependent 3',5'-cyclic phosphodiesterase (Rattus norvegicus, UniProt Q01062); assay: Inhibition of rat brain particulate cGMP phosphodiesterase (inactive)
T1 sequence (Q01062 whole entry): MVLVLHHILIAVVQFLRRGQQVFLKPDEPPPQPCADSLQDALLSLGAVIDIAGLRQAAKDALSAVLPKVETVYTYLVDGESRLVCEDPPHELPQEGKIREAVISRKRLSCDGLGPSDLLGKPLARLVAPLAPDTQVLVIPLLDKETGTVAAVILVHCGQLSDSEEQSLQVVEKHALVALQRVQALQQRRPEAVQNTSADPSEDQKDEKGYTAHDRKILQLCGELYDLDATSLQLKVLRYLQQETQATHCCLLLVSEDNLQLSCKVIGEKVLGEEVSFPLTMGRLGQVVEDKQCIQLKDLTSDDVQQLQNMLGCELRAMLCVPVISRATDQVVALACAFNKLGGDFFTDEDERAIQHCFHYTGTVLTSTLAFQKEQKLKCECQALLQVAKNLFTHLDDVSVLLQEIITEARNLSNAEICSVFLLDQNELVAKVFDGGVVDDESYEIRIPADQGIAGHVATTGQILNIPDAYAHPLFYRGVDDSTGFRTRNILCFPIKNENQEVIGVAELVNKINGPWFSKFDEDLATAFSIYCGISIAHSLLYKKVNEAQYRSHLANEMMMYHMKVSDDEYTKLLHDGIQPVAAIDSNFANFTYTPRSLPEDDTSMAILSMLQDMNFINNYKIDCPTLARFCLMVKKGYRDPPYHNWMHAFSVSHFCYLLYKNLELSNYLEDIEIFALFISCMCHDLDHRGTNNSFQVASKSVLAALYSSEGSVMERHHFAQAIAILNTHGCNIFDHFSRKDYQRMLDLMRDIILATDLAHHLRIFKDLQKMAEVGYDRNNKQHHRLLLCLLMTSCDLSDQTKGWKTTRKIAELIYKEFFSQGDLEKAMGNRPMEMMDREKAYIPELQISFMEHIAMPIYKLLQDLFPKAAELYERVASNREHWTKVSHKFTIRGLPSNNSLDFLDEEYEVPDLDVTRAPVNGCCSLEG
Method in brief: (§2)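 The particulate enzyme was the washed high-speed pellet, rehomogenized in sucrose buffer, then resuspended and dialyzed overnight in 20 mM Tris-HCl pH 7.5, 1 mM MgCl2, 0.1 mM DTT, and stored at -20 °C. Hydrolysis of 0.25 µM cAMP or cGMP was assayed at 30 °C in triplicate.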

[3] = Inhibition of rat brain particulate cAMP phosphodiesterase (inactive); method in brief: as §2
[4] = Inhibition of rat brain particulate cAMP phosphodiesterase; conditions: read-out: I50; method in brief: as §2
[5] = organism: Rattus norvegicus; assay: Relative inhibition of cAMP and cGMP hydrolysis by cytosolic phosphodiesterase
[6] = organism: Rattus norvegicus; assay: Relative inhibition of cAMP and cGMP hydrolysis by particulate phosphodiesterase
[7] = target: Phosphodiesterase 1 (Rattus norvegicus, UniProt Q63421+Q9EPR9+Q01066); assay: Inhibition of rat brain cytosolic cGMP phosphodiesterase; method in brief: as §1
[8] = Inhibition of rat brain cytosolic cAMP phosphodiesterase; conditions: read-out: I 50; method in brief: as §1
[9] = Inhibition of rat brain particulate cAMP phosphodiesterase; conditions: read-out: I 50
[10] = target: T1, cGMP-dependent 3',5'-cyclic phosphodiesterase; assay: Inhibition of rat brain particulate cGMP phosphodiesterase; method in brief: as §2
[11] = Inhibition of rat brain cytosolic cAMP phosphodiesterase (Inactive); method in brief: as §1
[12] = target: T1, cGMP-dependent 3',5'-cyclic phosphodiesterase; assay: Inhibition of rat brain particulate cGMP phosphodiesterase (Inactive); method in brief: as §2
[13] = Inhibition of rat brain particulate cAMP phosphodiesterase (Inactive); method in brief: as §2

SMILES | Ratio [5] | Ratio [6] | I 50 [7] [µM] | IC50 [8] [µM] | IC50 [9] [µM] | IC50 ([10]; read-out: I 50) [µM] | I 50 [11] | I 50 [12] | further results
O=C(O)COc1cc(OCC(=O)O)c2c(=O)c(OCC(=O)O)c(-c3ccc(OCC(=O)O)c(OCC(=O)O)c3)oc2c1 |  |  |  |  |  |  |  |  | I 50 [1]: Not Active; I 50 [2]: Not Active; I 50 [3]: Not Active
CCCOc1ccccc1-c1nc2[nH]nnc2c(=O)[nH]1 [ZAPRINAST] | 0.71 | 1.17 | 93.3 | 66.1 |  |  |  |  | IC50 [4]: 74.1 µM
CC(=O)Oc1cc(OC(C)=O)c2c(=O)c(OC(C)=O)c(-c3ccc(OC(C)=O)c(OC(C)=O)c3)oc2c1 |  | 0.46 |  | 355 | 126 | 275 |  |  | 
CCOc1cc(OCCBr)c2c(=O)c(OCC)c(-c3ccc(OCC)c(OCC)c3)oc2c1 | < 0.04 | 0.18 | > 1000 | 40 | 17 | 96 |  |  | 
COc1cc(OC)c2c(=O)c(OC)c(-c3ccc(OC)c(OC)c3)oc2c1 | < 0.008 | 0.1 | > 1000 | 6.3 | 10.2 | 96 |  |  | 
CCOC(=O)COc1c(-c2ccc(OCC)c(OCC)c2)oc2cc(OCC)cc(OCC)c2c1=O |  |  |  |  |  |  | Not Active | Not Active | I 50 [13]: Not Active
CCOC(=O)COc1cc(OCC(=O)OCC)c2c(=O)c(OCC(=O)OCC)c(-c3ccc(OCC(=O)OCC)c(OCC(=O)OCC)c3)oc2c1 |  |  |  |  |  |  | Not Active | Not Active | I 50 [13]: Not Active
CCOC(=O)COc1cc(OCC)cc2oc(-c3ccc(OCC)c(OCC)c3)c(OCC)c(=O)c12 | < 0.08 | 0.01 | > 1000 | 80 | 8.3 | 700 |  |  | 
CCOc1cc(OCCN(CC)CC)c2c(=O)c(OCC)c(-c3ccc(OCC)c(OCC)c3)oc2c1 | 0.6 | 0.11 | 58 | 35 |  |  |  |  | IC50 [4]: 10 µM; IC50 ([10]; read-out: I50): 80 µM
CCOc1cc(OCC)c2c(=O)c(O)c(-c3ccc(OCC)c(OCC)c3)oc2c1 |  |  |  |  |  |  | Not Active | Not Active | I 50 [13]: Not Active
CCOc1cc(OCC)c2c(=O)c(OCC)c(-c3ccc(OCC)c(OCC)c3)oc2c1 | < 0.007 | 0.02 | > 10000 | 70 | 7.7 | 350 |  |  | 
CCOc1cc(OCC(=O)O)c2c(=O)c(OCC)c(-c3ccc(OCC)c(OCC)c3)oc2c1 | 0.32 | 0.32 | 63 | 20 | 16 | 48 |  |  | 
O=c1c(O)c(-c2ccc(O)c(O)c2)oc2cc(O)cc(O)c12 [QUERCETIN] | 0.32 | 0.24 | 275 | 87 | 20 | 81.3 |  |  | 
CCCOc1cc(OCCC)c2c(=O)c(OCCC)c(-c3ccc(OCCC)c(OCCC)c3)oc2c1 |  |  |  |  |  |  | Not Active | Not Active | I 50 [13]: Not Active
CCCCOc1cc(CC2CNC(=O)N2)ccc1OC (stereo not drawn) [RO-201724] | 0.16 | 0.007 | > 1000 | 1660 | 74.1 | 10000 |  |  | 
CCOc1cc(OCC)c2c(=O)c(OCC(=O)O)c(-c3ccc(OCC)c(OCC)c3)oc2c1 | < 0.01 | 0.31 | > 1000 | 10 | 22 | 71 |  |  | 
CCCOc1ccccc1-c1nc2nn[nH]c2c(=O)[nH]1 [ZAPRINAST] |  |  |  |  |  |  |  |  | IC50 ([10]; read-out: I50): 63.1 µM
CCOc1cc(OCC)c2c(=O)c(OCCN(CC)CC)c(-c3ccc(OCC)c(OCC)c3)oc2c1 | 0.79 | 0.16 | 47 | 37 |  |  |  |  | IC50 [4]: 20 µM; IC50 ([10]; read-out: I50): 126 µM
CCOc1cc(OCC)c2c(=O)c(OCCO)c(-c3ccc(OCC)c(OCC)c3)oc2c1 |  |  |  |  |  |  | Not Active | Not Active | I 50 [13]: Not Active
CCCC(=O)Oc1cc(OC(=O)CCC)c2c(=O)c(OC(=O)CCC)c(-c3ccc(OC(=O)CCC)c(OC(=O)CCC)c3)oc2c1 |  |  |  |  |  |  | Not Active | Not Active | I 50 [13]: Not Active
CCC(=O)Oc1cc(OC(=O)CC)c2c(=O)c(OC(=O)CC)c(-c3ccc(OC(=O)CC)c(OC(=O)CC)c3)oc2c1 |  |  |  |  |  |  | Not Active | Not Active | 
CCOc1cc(O)c2c(=O)c(OCC)c(-c3ccc(OCC)c(OCC)c3)oc2c1 |  |  |  |  |  |  | Not Active | Not Active | I 50 [13]: Not Active
O=c1c(OCCO)c(-c2ccc(OCCO)c(OCCO)c2)oc2cc(OCCO)cc(OCCO)c12 | 0.17 | 0.05 | 2800 | 470 | 69 | 1300 |  |  | 
O=c1c(OCCBr)c(-c2ccc(OCCBr)c(OCCBr)c2)oc2cc(OCCBr)cc(OCCBr)c12 | 0.05 | 0.73 | 10000 | 500 | 18 | 24.5 |  |  | 

Source: ChEMBL document CHEMBL1122175, “Pentasubstituted quercetin analogues as selective inhibitors of particulate 3':5'-cyclic-AMP phosphodiesterase from rat brain” (J Med Chem, 1982)
